Laboratory results from ChEMBL document CHEMBL1649560, “Beta-lactamase-mediated beta-lactam resistance in Campylobacter species: prevalence of Cj0299 (bla OXA-61) and evidence for a novel beta-Lactamase in C. jejuni” (2009).
In brackets after ≈: the same amount, converted by molar mass.

Columns and labels:
Type in all cases: functional
[1] = tested on: Campylobacter jejuni; assay: Antibacterial activity against Campylobacter jejuni by NCCLS agar doubling dilution method
Outline: (§1)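 MICs by agar doubling dilution following the NCCLS (CLSI) Campylobacter Working Group procedure, applied to ampicillin- and amoxicillin-resistant isolates from UK chicken flocks (2000–2006). C. jejuni NCTC 11168 and C. coli NCTC 11366 served as control strains. Resistance was called at an ampicillin cutoff of 8 μg/ml. Other agents were judged against Enterobacteriaceae guidelines (BSAC, CLSI).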

[2] = tested on: Campylobacter coli; assay: Antibacterial activity against Campylobacter coli by NCCLS agar doubling dilution method; outline: as §1
[3] = tested on: Campylobacter jejuni; assay: Antibacterial activity against bla gene-positive and nitrocefin reaction-negative beta-lactamase harboring Campylobacter jejuni NCTC 11168 by NCCLS agar doubling dilution method
Outline: (§2)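 MICs of β-lactams by agar doubling dilution following the NCCLS (CLSI) Campylobacter Working Group procedure, with C. jejuni NCTC 11168 and C. coli NCTC 11366 as controls. Isolates were from UK poultry flocks. β-Lactamase status was set by Cj0299 PCR (281-bp amplimer) and by a nitrocefin colour change of sonicated lysate within 5 min, or within 30 min on repeat.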

[4] = tested on: Campylobacter jejuni; assay: Antibacterial activity against Campylobacter jejuni isolate P270 harboring blaOXA-61::cat gene by NCCLS agar doubling dilution method
[5] = tested on: Campylobacter jejuni; assay: Antibacterial activity against bla gene-negative and nitrocefin reaction-negative beta-lactamase harboring Campylobacter jejuni isolate P835 by NCCLS agar doubling dilution method; outline: as §2
[6] = tested on: Campylobacter jejuni; assay: Antibacterial activity against bla gene-negative and nitrocefin reaction-negative beta-lactamase harboring Campylobacter jejuni isolate P850 by NCCLS agar doubling dilution method; outline: as §2
[7] = tested on: Campylobacter jejuni; assay: Antibacterial activity against bla gene-negative and nitrocefin reaction-negative beta-lactamase harboring Campylobacter jejuni isolate P1962 by NCCLS agar doubling dilution method; outline: as §2
[8] = tested on: Campylobacter jejuni; assay: Antibacterial activity against bla gene-positive and nitrocefin reaction-positive beta-lactamase harboring Campylobacter jejuni isolate P285 by NCCLS agar doubling dilution method
Outline: (§3)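 MICs by agar doubling dilution per the NCCLS (now CLSI) Campylobacter Working Group method. Isolates came from UK chicken flocks (feces, ceca or farm environment), 2000–2006. C. jejuni NCTC 11168 and C. coli NCTC 11366 served as control strains. The ampicillin resistance cutoff was 8 μg/ml; BSAC/CLSI Enterobacteriaceae guidelines were used for other agents.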

[9] = tested on: Campylobacter jejuni; assay: Antibacterial activity against bla gene-positive and nitrocefin reaction-positive beta-lactamase harboring Campylobacter jejuni isolate P286 by NCCLS agar doubling dilution method; outline: as §3
[10] = tested on: Campylobacter jejuni; assay: Antibacterial activity against bla gene-positive and nitrocefin reaction-positive beta-lactamase harboring Campylobacter jejuni isolate P305 by NCCLS agar doubling dilution method; outline: as §3
[11] = tested on: Campylobacter jejuni; assay: Antibacterial activity against bla gene-positive and nitrocefin reaction-positive beta-lactamase harboring Campylobacter jejuni isolate P316 by NCCLS agar doubling dilution method; outline: as §3
[12] = tested on: Campylobacter jejuni; assay: Antibacterial activity against bla gene-positive and nitrocefin reaction-positive beta-lactamase harboring Campylobacter jejuni isolate P338 by NCCLS agar doubling dilution method; outline: as §3
[13] = tested on: Campylobacter jejuni; assay: Antibacterial activity against Campylobacter jejuni isolate P338 harboring blaOXA-61::cat gene by NCCLS agar doubling dilution method
Outline: (§4)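 Agar doubling dilution MICs (NCCLS/CLSI Campylobacter Working Group method) against Cj0299-inactivated mutants. Mutants were made by transforming the C. jejuni isolate with pCI and selecting on Mueller-Hinton agar with 10 μg/ml chloramphenicol for 3–5 days. Chromosomal insertion was confirmed by PCR with Cj0299 and cat primers.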

[14] = tested on: Campylobacter jejuni; assay: Antibacterial activity against bla gene-positive and nitrocefin reaction-positive beta-lactamase harboring Campylobacter jejuni isolate P790 by NCCLS agar doubling dilution method; outline: as §3
[15] = tested on: Campylobacter jejuni; assay: Antibacterial activity against bla gene-positive and nitrocefin reaction-positive beta-lactamase harboring Campylobacter jejuni isolate P1093 by NCCLS agar doubling dilution method; outline: as §2
[16] = tested on: Campylobacter jejuni; assay: Antibacterial activity against Campylobacter jejuni isolate P1093 harboring blaOXA-61::cat gene by NCCLS agar doubling dilution method; outline: as §4
[17] = tested on: Campylobacter jejuni; assay: Antibacterial activity against bla gene-positive and nitrocefin reaction-positive beta-lactamase harboring Campylobacter jejuni isolate P1618 by NCCLS agar doubling dilution method; outline: as §2
[18] = tested on: Campylobacter jejuni; assay: Antibacterial activity against bla gene-positive and nitrocefin reaction-positive beta-lactamase harboring Campylobacter jejuni isolate P1650 by NCCLS agar doubling dilution method; outline: as §2
[19] = tested on: Campylobacter jejuni; assay: Antibacterial activity against bla gene-positive and nitrocefin reaction-positive beta-lactamase harboring Campylobacter jejuni isolate P1730 by NCCLS agar doubling dilution method; outline: as §3
[20] = tested on: Campylobacter jejuni; assay: Antibacterial activity against bla gene-positive and nitrocefin reaction-negative beta-lactamase harboring Campylobacter jejuni isolate P1698 by NCCLS agar doubling dilution method; outline: as §2
[21] = tested on: Campylobacter jejuni; assay: Antibacterial activity against bla gene-positive and nitrocefin reaction-negative beta-lactamase harboring Campylobacter jejuni isolate P1699 by NCCLS agar doubling dilution method; outline: as §2
[22] = tested on: Campylobacter jejuni; assay: Antibacterial activity against bla gene-negative and nitrocefin reaction-positive beta-lactamase harboring Campylobacter jejuni isolate P843 by NCCLS agar doubling dilution method; outline: as §2
[23] = tested on: Campylobacter jejuni; assay: Antibacterial activity against bla gene-negative and nitrocefin reaction-positive beta-lactamase harboring Campylobacter jejuni isolate P854 by NCCLS agar doubling dilution method; outline: as §2
[24] = tested on: Campylobacter coli; assay: Antibacterial activity against bla gene-positive and nitrocefin reaction-positive beta-lactamase harboring Campylobacter coli isolate P321 by NCCLS agar doubling dilution method; outline: as §2
[25] = tested on: Campylobacter coli; assay: Antibacterial activity against bla-positive and beta-lactamase-weakly positive Campylobacter coli isolate P1627 by NCCLS agar doubling dilution method; outline: as §3
[26] = tested on: Campylobacter coli; assay: Antibacterial activity against bla gene-positive and nitrocefin reaction-positive beta-lactamase harboring Campylobacter coli isolate P1826 by NCCLS agar doubling dilution method; outline: as §2

| Compound | MIC50 [1] [µg/mL] | MIC90 [1] [µg/mL] | MIC50 [2] [µg/mL] | MIC90 [2] [µg/mL] | MIC [3] [µg/mL] | MIC [4] [µg/mL] | MIC [5] [µg/mL] | MIC [6] [µg/mL] | MIC [7] [µg/mL] | MIC [8] [µg/mL] | MIC [9] [µg/mL] | MIC [10] [µg/mL] | MIC [11] [µg/mL] | MIC [12] [µg/mL] | MIC [13] [µg/mL] | MIC [14] [µg/mL] | MIC [15] [µg/mL] | MIC [16] [µg/mL] | MIC [17] [µg/mL] | MIC [18] [µg/mL] | other results |
| --- | --- | --- | --- | --- | --- | --- | --- | --- | --- | --- | --- | --- | --- | --- | --- | --- | --- | --- | --- | --- | --- |
| CO[C@@]1(NC(=O)Cc2cccs2)C(=O)N2C(C(=O)O)=C(COC(N)=O)CS[C@@H]21 [CEFOXITIN] | 128 (≈ 299 µM) | 256 (≈ 599 µM) | 128 (≈ 299 µM) | > 256 | 32 (≈ 74.9 µM) | 32 (≈ 74.9 µM) | 256 (≈ 599 µM) | 256 (≈ 599 µM) | 256 (≈ 599 µM) | 256 (≈ 599 µM) | 256 (≈ 599 µM) | 128 (≈ 299 µM) | 128 (≈ 299 µM) | 512 (≈ 1200 µM) | 512 (≈ 1200 µM) | 64 (≈ 150 µM) | 128 (≈ 299 µM) | 128 (≈ 299 µM) | 256 (≈ 599 µM) | 128 (≈ 299 µM) | MIC [19]: 256 µg/mL (≈ 599 µM); MIC [20]: 128 µg/mL (≈ 299 µM); MIC [21]: 128 µg/mL (≈ 299 µM); MIC [22]: 256 µg/mL (≈ 599 µM); MIC [23]: 128 µg/mL (≈ 299 µM); MIC [24]: 64 µg/mL (≈ 150 µM); MIC [25]: 64 µg/mL (≈ 150 µM); MIC [26]: 128 µg/mL (≈ 299 µM) |
| CO/N=C(\C(=O)N[C@@H]1C(=O)N2C(C(=O)O)=C(COC(N)=O)CS[C@H]12)c1ccco1 [CEFUROXIME] | 128 (≈ 302 µM) | 128 (≈ 302 µM) | 128 (≈ 302 µM) | 256 (≈ 603 µM) | 32 (≈ 75.4 µM) | 64 (≈ 151 µM) | 64 (≈ 151 µM) | 128 (≈ 302 µM) | 64 (≈ 151 µM) | 128 (≈ 302 µM) | 128 (≈ 302 µM) | 64 (≈ 151 µM) | 64 (≈ 151 µM) | 128 (≈ 302 µM) | 128 (≈ 302 µM) | 64 (≈ 151 µM) | 128 (≈ 302 µM) | 128 (≈ 302 µM) | 256 (≈ 603 µM) | 128 (≈ 302 µM) | MIC [19]: 128 µg/mL (≈ 302 µM); MIC [20]: 64 µg/mL (≈ 151 µM); MIC [21]: 64 µg/mL (≈ 151 µM); MIC [22]: 64 µg/mL (≈ 151 µM); MIC [23]: 128 µg/mL (≈ 302 µM); MIC [24]: 64 µg/mL (≈ 151 µM); MIC [25]: 64 µg/mL (≈ 151 µM); MIC [26]: 64 µg/mL (≈ 151 µM) |
| CC(=O)OCC1=C(C(=O)O)N2C(=O)[C@@H](NC(=O)Cc3cccs3)[C@H]2SC1 [CEPHALOTHIN] | > 256 | > 256 | 256 (≈ 646 µM) | > 256 | – | – | – | – | – | – | – | – | – | – | – | – | – | – | – | – | – |
| Cc1onc(-c2ccccc2Cl)c1C(=O)N[C@@H]1C(=O)N2[C@@H]1SC(C)(C)[C@@H]2C(=O)O [CLOXACILLIN] | 256 (≈ 587 µM) | > 256 | 256 (≈ 587 µM) | > 256 | 128 (≈ 294 µM) | 128 (≈ 294 µM) | 256 (≈ 587 µM) | 256 (≈ 587 µM) | 256 (≈ 587 µM) | 256 (≈ 587 µM) | 256 (≈ 587 µM) | 256 (≈ 587 µM) | 256 (≈ 587 µM) | 128 (≈ 294 µM) | 128 (≈ 294 µM) | > 256 | 512 (≈ 1170 µM) | 256 (≈ 587 µM) | 128 (≈ 294 µM) | 256 (≈ 587 µM) | MIC [2]: 256 µg/mL (≈ 587 µM); MIC [19]: 256 µg/mL (≈ 587 µM); MIC [20]: 128 µg/mL (≈ 294 µM); MIC [21]: 256 µg/mL (≈ 587 µM); MIC [22]: > 256 µg/mL; MIC [23]: 256 µg/mL (≈ 587 µM); MIC [24]: 256 µg/mL (≈ 587 µM); MIC [25]: 256 µg/mL (≈ 587 µM); MIC [26]: 256 µg/mL (≈ 587 µM) |
| CC1(C)S[C@@H]2[C@H](NC(=O)[C@H](C(=O)O)c3ccsc3)C(=O)N2[C@H]1C(=O)O [TICARCILLIN] | 64 (≈ 166 µM) | 128 (≈ 333 µM) | 64 (≈ 166 µM) | 128 (≈ 333 µM) | 2 (≈ 5.2 µM) | 2 (≈ 5.2 µM) | 4 (≈ 10.4 µM) | 128 (≈ 333 µM) | < 4 | 64 (≈ 166 µM) | 64 (≈ 166 µM) | 128 (≈ 333 µM) | 64 (≈ 166 µM) | 64 (≈ 166 µM) | 4 (≈ 10.4 µM) | 128 (≈ 333 µM) | 32 (≈ 83.2 µM) | 8 (≈ 20.8 µM) | 64 (≈ 166 µM) | 64 (≈ 166 µM) | MIC [19]: 32 µg/mL (≈ 83.2 µM); MIC [20]: 64 µg/mL (≈ 166 µM); MIC [21]: 128 µg/mL (≈ 333 µM); MIC [22]: 128 µg/mL (≈ 333 µM); MIC [23]: 128 µg/mL (≈ 333 µM); MIC [24]: 64 µg/mL (≈ 166 µM); MIC [25]: 64 µg/mL (≈ 166 µM) |
